In PubChem BioAssay AID504383 (The Scripps Research Institute Molecular Screening Center, 2011):
Out of some 2,500 compounds screened, about 1,200 (48%) were called active.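 How the source made its calls: active means mean activation above the low control average plus 3 SD, as set in the primary screen (cut at about 12% in these data); inactive means the rest.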 The set was probably picked from earlier hits. The list shows a part of the results.

Target: Troponin I, cardiac muscle (Homo sapiens) + Troponin T, cardiac muscle (Homo sapiens) + Troponin C, slow skeletal and cardiac muscles (Homo sapiens) (UniProt P19429+P45379+P63316)
Test: cardiac RTF calcium sensitivity activators, confirmation, biochemical, IANBD-TnC fluorescence, triplicate (AID 504383);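 further: 0% = DMSO at 0.472 mM calcium and 100% = DMSO at 2.9 mM calcium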
Details: IANBD-labeled cardiac RTF, Ca2+ sensitivity fluorescence; at 7.2 µM; hits give high values; scaled from EC20 to saturating calcium; tested at EC20 calcium, 0.472 mM
Method in brief: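 Assay system: labelled regulated thin filament protein complex; schedule: 15 min compound incubation with filaments at 25 °C; benchmarks: low control EC20 calcium, high control EC100 calcium; reagent: Ca2+ 0.472 mM, EC20 level; doses: one dose, 7.2 µM nominal; evaluation: fluorescence gain scaled between EC20 and EC100 calcium controls; signal: filament fluorescence intensity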

| SMILES | activation |
| --- | --- |
| N#CC1=C(N)OC2=C(CC/C2=C\c2ccccc2)C1c1ccccc1 (stereo not given) | 36.3% (active) |
| O=C(NCC1CCCO1)c1cccc2c1C(=O)c1ccc(N3CCC(Cc4ccccc4)CC3)cc1S2(=O)=O (stereo not given) | 4.73% (inactive) |
| O=C(O)c1ccc(-n2c(/C=C/c3cccc([N+](=O)[O-])c3)nc3ccccc3c2=O)cc1 | 15.1% (active) |
| O=C1c2cccc3cc([N+](=O)[O-])cc(c23)C(=O)N1CCN1CCCC1 | 8.4% (inactive) |
| Cc1ccccc1C1CC(=O)Oc2cc(O)ccc21 (stereo not given) | -1.84% (inactive) |
| Cc1ccc(N2C(=O)[C@@H]3[C@H](C2=O)C2CCCN2[C@@H]3C(=O)c2ccccc2)cc1 (stereo not given in full) | 290% (active) |
| COc1ccccc1C(=O)n1nc(-c2ccccc2)nc1N | 4.84% (inactive) |
| CC(C)Oc1ccc(/C(O)=C2/C(=O)C(=O)N(CCN3CCNCC3)C2c2cccc([N+](=O)[O-])c2)cc1 (stereo not given) | 6.36% (inactive) |
| CCC(CC)c1nc(C#N)c(NC(C)c2ccccc2)o1 (stereo not given) | 3.34% (inactive) |
| COc1c(Cl)ccc(Cl)c1C(=O)NCc1ccco1 | 8.15% (inactive) |
| CCOc1ccc(CN2CCN(C/C=C/c3ccc(OC)cc3)CC2CCO)cc1 (stereo not given) | 7.69% (inactive) |
| Cc1ccnc2nc(C(=O)OCC(=O)NCCc3ccccc3)nn12 | 28.6% (active) |
| COC(=O)c1cc(-c2cccc(OC)c2)n[nH]1 | 16.6% (active) |
| Nc1ccn([C@H]2C[C@H](O)[C@@H](CO)O2)c(=O)n1 | 11.1% (inactive) |
| O=C(Oc1ccc2c(c1)O/C(=C\c1ccncc1)C2=O)c1ccccc1 | 104% (active) |
| CCCn1c(N2CCN(CC(=O)c3c[nH]c4ccccc34)CC2)nc2c1c(=O)[nH]c(=O)n2C | 8.31% (inactive) |
| Oc1[nH]c2ccc(Br)cc2c1N=Nc1ccc(F)cc1 | 22.7% (active) |
| CC(C)n1cnc2c(NCc3ccccc3)cc(N[C@H](C)CO)cc21 | -7.72% (inactive) |
| O=C1c2c(O)cc(O)cc2O[C@@]12c1c(cc(O)c3c1O[C@H](c1ccc(O)cc1)[C@@H](O)C3)O[C@@H]2c1ccc(O)cc1 | 5.77% (inactive) |
| Cc1ccc(C)c(N2CCN(C(=O)c3cc4ccccn4n3)CC2)c1 | 21.1% (active) |
| CCN(CC)c1ccc(/C=C(/C#N)C(=O)NCc2ccccc2)o1 | 3.76% (inactive) |
| COc1ccc(O)c(/C=N/c2nc3ccccc3n2C)c1 | 10.8% (inactive) |
| Cc1cc(Br)ccc1SCC(=O)OCC(=O)Nc1ccccc1C#N | 9.13% (inactive) |
| Cc1cn(COC/C=C/c2ccccc2)c(=O)[nH]c1=O | 81.1% (active) |

| SMILES | activation |
| --- | --- |
| CN1C2CCC1/C(=C/c1cccn1C)C(=O)/C2=C\c1cccn1C | 9.37% (inactive) |
| Cn1c(=O)c2cc(NCc3ccccc3)nnc2n(C)c1=O | 13.9% (active) |
| O=[N+]([O-])c1ccc(N2N=C(c3ccccc3)CC2c2ccccc2O)cc1 (stereo not given) | 127% (active) |
| CC1(C)c2[nH]c3ccccc3c2C[C@H]2C(=O)N(Cc3ccc(F)cc3)C(=O)N21 | 6.36% (inactive) |
| Cn1cc(Cl)c(-c2nc3ccccc3[nH]2)n1 | 20.4% (active) |
| N#C/C(=C\c1ccc(Sc2ccc(Cl)cc2)o1)c1nc2ccccc2[nH]1 | 7.23% (inactive) |
| CC(=O)NC(Cc1ccc(F)c(F)c1)C(=O)NC1CCN(S(=O)(=O)c2ccc(C)cc2)CC1 (stereo not given) | 6.59% (inactive) |
| O=C(Nc1ccc(F)cc1F)c1ccc(COc2c(F)c(F)cc(F)c2F)o1 | 4.6% (inactive) |
| O=C(CN1CCc2ccccc2C1)Nc1cc(S(=O)(=O)N2CCOCC2)ccc1N1CCOCC1 | 8.9% (inactive) |
| CC(C(=O)c1ccc(Br)cc1)[n+]1cccc2ccccc21 (stereo not given) | 64.2% (active) |
| Cc1ccc(-c2csc(NC(=O)CSc3nc4ccccc4o3)n2)cc1 | 2.75% (inactive) |
| CC(C)Cn1c(N)c(C(=O)COC(=O)c2cc(F)cc(F)c2)c(=O)n(C)c1=O | 225% (active) |
| O=C(COc1ccc(Cl)cc1[N+](=O)[O-])N1CCCCCC1 | 5.74% (inactive) |
| COc1cc2cc(CN(Cc3cccnc3)C(=O)NCc3ccccc3)c(=O)[nH]c2cc1OC | 324% (active) |
| Nc1nnnn1/N=C/c1cc(Cl)cc(Cl)c1O | 11% (inactive) |
| CCN(CC)c1ccc(/C=C2/SC(=O)N(C(C)C)C2=O)o1 | 15.2% (active) |
| CCOC(=O)Cn1c(=NC(=O)c2cc(-c3cccs3)nc3ccccc23)sc2cc(S(N)(=O)=O)ccc21 | 1.79% (inactive) |
| CCCOc1ccc(C2C(C(=O)/C=C/c3ccco3)=C(O)C(=O)N2CCN2CCOCC2)cc1OC (stereo not given) | 14% (active) |
| Cc1cc(C)cc(C(=O)NC(CC(N)=O)c2ccc(N3CCCCCC3)c([N+](=O)[O-])c2)c1 (stereo not given) | 3.03% (inactive) |
| CC1=NN(c2ccc(C)c(C)c2)C(=O)/C1=C/c1ccc2c(c1)n(C)c(=O)n2C | 57.9% (active) |
| COc1cc(/C=C2\N=C3CCCCCN3C2=O)ccc1O | 4.57% (inactive) |
| O=C(NC(=S)NCC1CCCO1)C(c1ccccc1)c1ccccc1 (stereo not given) | 12.2% (active) |
| CCc1ccc(/C=C2/C(=O)N(C)C(=S)N2CC(=O)OC)s1 | 11.7% (active) |
| CCOC(=O)Cc1csc(CC(N)=O)n1 | 4.59% (inactive) |

| SMILES | activation |
| --- | --- |
| Nc1ccc2c3c(cccc13)CC2 | 6.56% (inactive) |
| CC1(C)NC(=O)N(CCCCOc2ccc(Cl)cc2)C1=O | 0.92% (inactive) |
| Cc1c(O)c(=O)c2ccccc2n1C | 16.4% (active) |
| CCN(CC)Cc1c(O)ccc2c1O/C(=C\C=C\c1ccccc1)C2=O | 13.5% (active) |
| CC(=O)Nc1ccc(S(=O)(=O)N2CCN3CCCC3C2)cc1 (stereo not given) | 6.53% (inactive) |
| CC1CCN(c2ccc3c(c2)S(=O)(=O)c2cccc(C(=O)NCc4ccc(F)cc4)c2C3=O)CC1 | 1.28% (inactive) |
| CCN1/C(=C2\SC(=S)N(Cc3ccccc3)C2=O)Sc2ccccc21 | -1.47% (inactive) |
| CSc1nc2c(c(=O)[nH]c(=O)n2C)n1CCCc1ccccc1 | 3.83% (inactive) |
| Cc1ccc(/C=C/c2ccc(N(C)C)cc2)[n+](C)c1 | 9.58% (inactive) |
| CCN1CCc2c(sc(NC(=O)Nc3ccc(Cl)c(Cl)c3)c2C(N)=O)C1 | -0.7% (inactive) |
| CC(C)(ONC(=O)Nc1ccccc1Cl)C(=O)O | 833% (active) |
| O=C(O)CN1C(=O)/C(=C\c2cn(CC(=O)N3CCOCC3)c3ccccc23)SC1=S | 16.6% (active) |
| N#Cc1cc(C(=O)c2ccccc2O)cn(-c2nccs2)c1=O | 45.5% (active) |
| CCOc1ccc(CNC(=O)c2ccc(Sc3ccc(Cl)cc3)c(NC(C)=O)c2)cc1 | 16.5% (active) |
| O=C(Cc1cccs1)N1CCN(S(=O)(=O)c2cc(Cl)ccc2Cl)CC1 | 13.5% (active) |
| COc1cc(OC)c(C(=O)OC(C)C(=O)Nc2cccc(C(F)(F)F)c2)cc1OC (stereo not given) | 32.5% (active) |
| CN1CC=C2C(C#N)=C(N)C(C#N)(C#N)C(Cc3ccccc3)C2C1 (stereo not given) | 12.3% (active) |
| CN(Cc1ccccc1)C(=O)c1[nH]cnc1C(=O)NCc1ccccc1 | 59.9% (active) |
| CCCCN1C(=O)/C(=C/C=C2\SCCN2C)SC1=S | 7.61% (inactive) |
| O=C(N/N=C/c1ccc([N+](=O)[O-])cc1)c1cc(-c2ccc3c(c2)OCO3)n[nH]1 | 0.5% (inactive) |
| CC(C)(CO)NCC#Cc1ccccc1 | 5.16% (inactive) |
| O=C(COC(=O)/C=C/c1ccc(Cl)cc1)NCCN1C(=O)CSC1=O | 4.03% (inactive) |
| COc1cc2c3nnc(-c4ccc(F)cc4)c-3cn(Cc3cccc(F)c3)c2cc1OC | 446% (active) |
| Nc1c(C(=O)C2CC2)sc2nc(-c3ccccc3)cc(C(F)(F)F)c12 | 30.1% (active) |

| SMILES | activation |
| --- | --- |
| Cc1cccc(-n2c(C)cc(C=C3C(=O)c4ccccc4C3=O)c2C)c1 | 1.06% (inactive) |
| Cc1ccccc1Cn1cccc1/C=C1/C(=N)N2C=CSC2=NC1=O | 14.6% (active) |
| CCn1cc(C(=O)NCCC(=O)NCCO)c(=O)c2cc3c(cc21)OCO3 | 57.2% (active) |
| Cc1ccc(C)c(C2=NNC(=O)CC2)c1 | 2.35% (inactive) |
| COC(=O)C1=C(C)NC(=O)/C1=C\N(C)C | 29.9% (active) |
| COc1cc(/C=N/NC(=O)c2cc(-c3ccccc3Cl)nc3ccccc23)cc(OC)c1O | 15.8% (active) |
| COC(=O)CCC(=O)OC1(C)C(=O)C2=CN(Cc3ccc(OC)cc3)C(c3ccc(OC)cc3)=CC2=C(Br)C1=O (stereo not given) | 6% (inactive) |
| CC1(C)c2ccccc2N2CC(=O)N(CC(N)=O)C21C (stereo not given) | 70.2% (active) |
| O=C(Nc1ccccc1F)C(=Cc1sc(N2CCOCC2)nc1-c1ccccc1)C(=O)Nc1ccccc1F | -0.07% (inactive) |
| Cc1cc(Br)c2c(c1)C(O)(N1CCCCC1C)C(=O)N2 (stereo not given) | 12.6% (active) |
| COC1=CC2(O)CCCC2=CC1=O (stereo not given) | 6.42% (inactive) |
| CCOc1ccccc1N(CC(=O)Nc1ccc(OC)c(OC)c1)S(=O)(=O)c1ccccc1 | 5.99% (inactive) |
| COc1cc(OC)cc(C(=O)N(Cc2ccco2)c2c(N)n(Cc3ccccc3)c(=O)[nH]c2=O)c1 | 7.79% (inactive) |
| O=c1[nH][nH]c(C(F)(F)F)c1C=NCc1ccccc1Cl | 33.6% (active) |
| Cc1ccc2oc3c(SCc4nc5ccccc5[nH]4)nc(C)nc3c2c1 | 21.2% (active) |
| O=C(Cc1ccccc1)Nc1cccc(-c2nc3ncccc3o2)c1 | 15.3% (active) |
| Cc1cc(O)c(CN(C)C)c2c1C(=O)/C(=C/c1ccco1)O2 | 8.55% (inactive) |
| COc1cc2c(cc1[N+](=O)[O-])-c1ccccc1C2 | 302% (active) |
| CCOc1ccccc1N1CCN(CC(=O)N(CC(C)C)c2c(N)n(CC(C)C)c(=O)[nH]c2=O)CC1 | 35.3% (active) |
| Cc1cccc(C)c1OCC(C)N (stereo not given) | 15.2% (active) |
| CC(=O)Nc1sc(/C(C#N)=C\c2cccc(Cl)c2)nc1-c1ccc(C)cc1 | 49.1% (active) |
| CCN(CC)CCCC(C)n1c2nc(=O)[nH]c(=O)c-2nc2cc(Cl)ccc21 (stereo not given) | 7.49% (inactive) |
| CNc1c2cccc(C)c2nc2c(C(=O)NCCN(C)C)cccc12 | 0.42% (inactive) |
